From ChEMBL document CHEMBL1806497, “Design, synthesis and evaluation of N-benzoylindazole derivatives and analogues as inhibitors of human neutrophil elastase” (Bioorg Med Chem, 2011)
Calls of active or inactive are those of the source. The calls are words filed in the database; no cut-off is given here.

How the values were obtained:
[1] = target: T1, Neutrophil elastase (Homo sapiens) (UniProt P08246); assay: Inhibition of human neutrophil elastase assessed as cleavage of substrate N-methylsuccinyl-Ala-Ala-Pro-Val-7-amino-4-methyl-coumarin at 600 nM after 10 hrs by fluorescence microplate reader
T1 sequence (whole entry): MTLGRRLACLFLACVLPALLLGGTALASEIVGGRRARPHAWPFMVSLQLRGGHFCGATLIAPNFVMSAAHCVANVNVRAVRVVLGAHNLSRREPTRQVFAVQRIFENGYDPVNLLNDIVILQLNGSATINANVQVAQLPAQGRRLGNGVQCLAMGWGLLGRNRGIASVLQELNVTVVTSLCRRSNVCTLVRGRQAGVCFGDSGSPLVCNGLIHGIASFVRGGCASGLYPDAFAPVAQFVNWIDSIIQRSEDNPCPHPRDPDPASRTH
Method in brief: (§1)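 HNE incubated with compound at 600 nM; substrate cleavage followed fluorimetrically for the first 180 min and out to 10 h, with a vehicle control. More fluorogenic substrate added after the 10 h incubation to test residual enzyme activity.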

[2] = Inhibition of human pancreatic chymotrypsin using Suc-Ala-Ala-Pro-Phe-7-amino-4-methylcoumarin as substrate by spectrophotometric analysis
Method in brief: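 30 nM chymotrypsin in 0.05 M Tris–HCl pH 8.0 with 100 µM substrate, 25 °C. Fluorescence read at ex 355/em 460 nm. IC50 from % inhibition vs log concentration, at least six points; mean of ≥3 experiments.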

[3] = target: T1, Neutrophil elastase (Homo sapiens); assay: Inhibition of human neutrophil elastase assessed as cleavage of substrate N-methylsuccinyl-Ala-Ala-Pro-Val-7-amino-4-methyl-coumarin at 600 nM measured upto 120 mins by fluorescence microplate reader
[4] = target: T1, Neutrophil elastase (Homo sapiens); assay: Inhibition of human neutrophil elastase assessed as cleavage of substrate N-methylsuccinyl-Ala-Ala-Pro-Val-7-amino-4-methyl-coumarin at 600 nM after 5 hrs by fluorescence microplate reader; method in brief: as §1
[5] = target: Urokinase-type plasminogen activator (Homo sapiens, UniProt P00749); assay: Inhibition of human urine urokinase using benzyloxycarbonyl-Gly-Gly-Arg-7-amino-4-methylcoumarin as substrate by spectrophotometric analysis
Method in brief: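 30 U/mL urokinase in 0.1 M Tris–HCl pH 8.0 with 30 µM substrate, 25 °C. Fluorescence read at ex 355/em 460 nm. IC50 from % inhibition vs log concentration, at least six points; mean of ≥3 experiments.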

Prothrombin = Prothrombin (Homo sapiens, UniProt P00734); assay: Inhibition of human plasma thrombin benzoyl-Phe-Val-Arg-7-amino-4-methylcoumarin as substrate by spectrophotometric analysis
Method in brief: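 Fluorescence read at ex 355/em 460 nm. IC50 from % inhibition vs log concentration, at least six points; mean of ≥3 experiments.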

Neutrophil elastase = target: T2, Neutrophil elastase (Homo sapiens, UniProt P08246); assay: Inhibition of human neutrophil elastase using N-methylsuccinyl-Ala-Ala-Pro-Val-7-amino-4-methyl-coumarin as substrate measured every 30 secs for 10 mins by fluorescence microplate reader
T2 sequence (P08246 whole entry): T1 sequence (whole entry)

[6] = target: T1, Neutrophil elastase (Homo sapiens); assay: Inhibition of human neutrophil elastase using N-methylsuccinyl-Ala-Ala-Pro-Val-7-amino-4-methyl-coumarin as substrate at < 55 uM measured every 30 secs for 10 mins by fluorescence microplate reader
Method in brief: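 20 mU/mL HNE in 200 mM Tris–HCl pH 7.5, 0.01% BSA, 0.05% Tween-20, 1% DMSO final, added to compound dilutions. Reaction started with 25 µM substrate, read every 30 s for 10 min at 25 °C (ex 355/em 460 nm). IC50 from % inhibition vs log concentration, at least six points; mean of ≥3 independent experiments.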

[7] = Stability of the compound in aqueous buffer pH 7.3 assessed as hydrolysis of the compound after 10 hrs by spectrophotometric analysis; format: physicochemical; settings: pH 7.3, 10 h
Method in brief: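 Compound at 20 µM in 0.05 M phosphate buffer pH 7.3, 25 °C. Absorbance spectra (230–330 nm) scanned repeatedly over time to follow spontaneous hydrolysis; scans representative of two independent experiments.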

[8] = target: T1, Neutrophil elastase (Homo sapiens); assay: Competitive inhibition of human neutrophil elastase assessed as hydrolysis of fluorogenic substrate N-methylsuccinyl-Ala-Ala-Pro-Val-7-amino-4-methyl-coumarin by Lineweaver-Burk plot analysis
Method in brief: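 HNE kinetics with inhibitor at 0 and 40 nM over varied substrate concentrations; double-reciprocal Lineweaver–Burk plot, representative of three independent experiments.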

[9] = target: T1, Neutrophil elastase (Homo sapiens); assay: Inhibition of human neutrophil elastase assessed as cleavage of substrate N-methylsuccinyl-Ala-Ala-Pro-Val-7-amino-4-methyl-coumarin at 600 nM measured upto 90 mins by fluorescence microplate reader; method in brief: as §1

**Q.** What does the source list for `O=C(OCC(F)(F)F)c1nn(C(=O)c2ccccc2)c2ccccc12`?
**A.** inhibition [1]: inactive; IC50 [2]: 0.0029 µM; inhibition [3]: Active; inhibition [4]: 50%; IC50 [5]: 10 µM; IC50 (Prothrombin): 6.7 µM; IC50 (Neutrophil elastase): 0.26 µM

**Q.** With `CCOC(=O)c1nn(C(=O)c2cccc(C(F)(F)F)c2)c2ccccc12` as the compound, how does the inhibition [6] read?
**A.** The inhibition was “inactive”.

**Q.** With `CCOC(=O)c1nn(C(=O)Nc2ccc(Cl)cc2)c2ccccc12` as the compound, how does the inhibition [6] read?
**A.** Its inhibition is “inactive”.

**Q.** Which inhibition [6] does the source give for `CCOC(=O)c1nn(C(=O)c2ccc([N+](=O)[O-])cc2)c2ccccc12` here?
**A.** Its inhibition is “inactive”.

**Q.** Which results are given for `CC(C)OC(=O)c1nn(C(=O)c2ccccc2)c2ccccc12`?
**A.** inhibition [1]: inactive; IC50 [2]: 0.047 µM; inhibition [3]: Active; inhibition [4]: 50%; IC50 [5]: 6.3 µM; IC50 (Prothrombin): 7.8 µM; IC50 (Neutrophil elastase): 0.24 µM

**Q.** Which results are given for `COC(=O)c1nn(C(=O)c2ccccc2)c2ccccc12`?
**A.** inhibition [1]: inactive; IC50 [2]: 0.081 µM; inhibition [3]: Active; Stability [7]: Unstable; inhibition [8]: Active; inhibition [4]: 50%; IC50 [5]: 1.2 µM; IC50 (Prothrombin): 14 µM; IC50 (Neutrophil elastase): 0.089 µM

**Q.** Which inhibition [6] does the source give for `CCOC(=O)c1nn(C(=O)C2CCCCC2)c2ccccc12` here?
**A.** Its inhibition is “inactive”.

**Q.** For `O=C(Nc1ccccc1)c1nn(C(=O)c2ccncc2)c2ccccc12`, which inhibition [6] is on record?
**A.** The inhibition was “inactive”.

**Q.** Which inhibition [6] does the source give for `CCOC(=O)c1nn(C(=O)c2cc(OC)c(OC)c(OC)c2)c2ccccc12` here?
**A.** Its inhibition is “inactive”.

**Q.** With `CCOC(=O)c1nn(C(=O)c2ccncc2)c2ccccc12` as the compound, how does the inhibition [6] read?
**A.** Its inhibition is “inactive”.

**Q.** With `CCCC(=O)n1nc(C(=O)OCC)c2ccccc21` as the compound, how does the inhibition [1] read?
**A.** The inhibition was “inactive”.

**Q.** What about the IC50 [2] of the same compound?
**A.** Its IC50 is 0.43 µM.

**Q.** And the inhibition [4]?
**A.** Its inhibition is “inactive”.

**Q.** What about the IC50 [5] of the same compound?
**A.** Its IC50 is 14 µM.

**Q.** And the IC50 (Prothrombin)?
**A.** The IC50 was 5.2 µM.

**Q.** And the IC50 (Neutrophil elastase)?
**A.** The IC50 was 0.18 µM.

**Q.** What about the inhibition [9] of the same compound?
**A.** Its inhibition is “Active”.

**Q.** For `CCOC(=O)c1nn(CC(=O)c2ccccc2)c2ccccc12`, which inhibition [6] is on record?
**A.** Its inhibition is “inactive”.

**Q.** For `Cc1ccc(S(=O)(=O)n2nc(C(=O)Nc3ccccc3)c3ccccc32)cc1`, which inhibition [6] is on record?
**A.** The inhibition was “inactive”.

**Q.** For `O=C(Nc1ccccc1)c1nn(Cc2ccc(Cl)cc2)c2ccccc12`, which inhibition [6] is on record?
**A.** Its inhibition is “inactive”.

**Q.** For `O=C(Nc1ccccc1)c1nn(S(=O)(=O)c2ccc(Cl)cc2)c2ccccc12`, which inhibition [6] is on record?
**A.** Its inhibition is “inactive”.

**Q.** With `COC(=O)c1nn(C(=O)c2cccc(C)c2)c2ccccc12` as the compound, how does the inhibition [1] read?
**A.** The inhibition was “inactive”.

**Q.** And the IC50 [2]?
**A.** Its IC50 is 0.03 µM.

**Q.** What about the inhibition [3] of the same compound?
**A.** The inhibition was “Active”.

**Q.** And the inhibition [8]?
**A.** Its inhibition is “Active”.

**Q.** What about the IC50 [5] of the same compound?
**A.** Its IC50 is 0.87 µM.

**Q.** What about the IC50 (Prothrombin) of the same compound?
**A.** Its IC50 is 5.1 µM.

**Q.** And the IC50 (Neutrophil elastase)?
**A.** Its IC50 is 0.13 µM.

**Q.** With `COc1cccc(C(=O)n2nc(C)c3ccccc32)c1` as the compound, how does the inhibition [6] read?
**A.** The inhibition was “inactive”.

**Q.** Which inhibition [6] does the source give for `O=C(Nc1ccccc1)c1nn(C(=O)c2ccc([N+](=O)[O-])cc2)c2ccccc12` here?
**A.** The inhibition was “inactive”.

**Q.** With `O=C(Nc1ccccc1)c1nn(C(=O)c2ccccc2Cl)c2ccccc12` as the compound, how does the inhibition [6] read?
**A.** Its inhibition is “inactive”.

**Q.** Which inhibition [6] does the source give for `CCOC(=O)c1nn(C(=O)c2ccccc2Cl)c2ccccc12` here?
**A.** Its inhibition is “inactive”.

**Q.** With `COC(=O)c1nn(C(=O)c2ccsc2)c2ccccc12` as the compound, how does the inhibition [1] read?
**A.** Its inhibition is “inactive”.

**Q.** And the IC50 [2]?
**A.** Its IC50 is 0.26 µM.

**Q.** And the inhibition [3]?
**A.** The inhibition was “Active”.

**Q.** What about the inhibition [4] of the same compound?
**A.** The inhibition was 50%.

**Q.** What about the IC50 [5] of the same compound?
**A.** Its IC50 is 12 µM.

**Q.** What about the IC50 (Neutrophil elastase) of the same compound?
**A.** Its IC50 is 0.31 µM.

**Q.** For `COC(=O)c1nn(C(=O)c2cccc(N)c2)c2ccccc12`, which inhibition [6] is on record?
**A.** Its inhibition is “inactive”.

**Q.** With `O=C(Nc1ccccc1)c1nn(-c2ccc(Cl)cc2)c2ccccc12` as the compound, how does the inhibition [6] read?
**A.** Its inhibition is “inactive”.

**Q.** Which inhibition [6] does the source give for `CCOC(=O)c1nn(C(=O)Nc2cccc(OC)c2)c2ccccc12` here?
**A.** Its inhibition is “inactive”.

**Q.** Which inhibition [6] does the source give for `CCOC(=O)c1nn(C(=O)c2cccc([N+](=O)[O-])c2)c2ccccc12` here?
**A.** Its inhibition is “inactive”.

**Q.** With `CCOC(=O)c1nn(C(=O)c2cccc3ccccc23)c2ccccc12` as the compound, how does the inhibition [6] read?
**A.** Its inhibition is “inactive”.

**Q.** Which inhibition [6] does the source give for `O=C(O)c1nn(C(=O)c2ccccc2)c2ccccc12` here?
**A.** The inhibition was “inactive”.
